In ChEMBL document CHEMBL1144694, “Identification of 4-(4-aminopiperidin-1-yl)-7H-pyrrolo[2,3-d]pyrimidines as selective inhibitors of protein kinase B through fragment elaboration” (J Med Chem, 2008):

Experiments:
[1] = biological target: RAC-beta serine/threonine-protein kinase (Homo sapiens, UniProt P31751); test: Inhibition of PKBbeta recombinant by radiometric filter binding assay
[2] = Inhibition of recombinant catalytic subunit PKA by radiometric filter binding assay
[3] = Growth inhibition of human PC3M cells by SRB assay; type: functional, cell-based; conditions: PC-3M
[4] = Growth inhibition of human U87MG cells by SRB assay; type: functional, cell-based, U-87MG ATCC; conditions: U-87 MG
[5] = Metabolic stability in human liver microsomes at 10 uM after 30 mins; type: ADME, Microsome; conditions: read-out: Stability
Summary of the method: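 Human liver microsomes with cofactors for phase I metabolism, compound at 10 µM for 30 min. Percent parent remaining measured by LC-MS/MS.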

[6] = Metabolic stability in BALB/c mouse liver microsomes at 10 uM after 30 mins; type: ADME, Microsome; conditions: read-out: Stability
Summary of the method: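 Incubated at 10 µM for 30 min in mouse liver microsomes competent for phase I and phase II metabolism. Parent remaining quantified by LC-MS/MS, with metabolite identification.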

Mus musculus [7] = test: Half life in BALB/c mouse at 25 mg/kg, iv; type: ADME, organism-based; design: dose 25 mg/kg, route intravenous; conditions: in vivo
Summary of the method: (§1)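 Female BALB/c mice dosed at 25 mg kg^-1 intravenously or orally, compound in 10% DMSO 0.1% Tween-20 in saline. Plasma concentrations measured over time to derive T1/2, Tmax, Cmax, AUC, Vss and plasma clearance.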

[8] = Half life in BALB/c mouse at 25 mg/kg, po; type: ADME, organism-based; design: dose 25 mg/kg, route oral; conditions: in vivo; summary of the method: as §1
[9] = Tmax in BALB/c mouse at 25 mg/kg, iv; type: ADME, organism-based; design: dose 25 mg/kg, route intravenous; conditions: in vivo; summary of the method: as §1
[10] = Tmax in BALB/c mouse at 25 mg/kg, po; type: ADME, organism-based; design: dose 25 mg/kg, route oral; conditions: in vivo; summary of the method: as §1
[11] = Cmax in BALB/c mouse at 25 mg/kg, iv; type: ADME, organism-based; design: dose 25 mg/kg, route intravenous; conditions: in vivo; summary of the method: as §1
[12] = Cmax in BALB/c mouse at 25 mg/kg, po; type: ADME, organism-based; design: dose 25 mg/kg, route oral; conditions: in vivo; summary of the method: as §1
[13] = AUC in BALB/c mouse at 25 mg/kg, iv; type: ADME, organism-based; design: dose 25 mg/kg, route intravenous; conditions: plasma; summary of the method: as §1
[14] = AUC in BALB/c mouse at 25 mg/kg, po; type: ADME, organism-based; design: dose 25 mg/kg, route oral; conditions: plasma; summary of the method: as §1
Mus musculus [15] = test: Volume of distribution at steady state in BALB/c mouse at 25 mg/kg, iv; type: ADME, organism-based; design: dose 25 mg/kg, route intravenous; conditions: in vivo; summary of the method: as §1
Mus musculus [16] = test: Clearance in BALB/c mouse plasma at 25 mg/kg, iv; type: ADME, organism-based; design: dose 25 mg/kg, route intravenous; conditions: in vivo; summary of the method: as §1
[17] = biological target: T1, Ribosomal protein S6 kinase beta-1 (Homo sapiens, UniProt P23443); test: Inhibition of p70S6K by radiometric filter binding assay
Summary of the method: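 IC50 for p70S6K kinase activity measured in a radiometric filter binding assay.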
Target sequence in this assay (P23443 whole entry): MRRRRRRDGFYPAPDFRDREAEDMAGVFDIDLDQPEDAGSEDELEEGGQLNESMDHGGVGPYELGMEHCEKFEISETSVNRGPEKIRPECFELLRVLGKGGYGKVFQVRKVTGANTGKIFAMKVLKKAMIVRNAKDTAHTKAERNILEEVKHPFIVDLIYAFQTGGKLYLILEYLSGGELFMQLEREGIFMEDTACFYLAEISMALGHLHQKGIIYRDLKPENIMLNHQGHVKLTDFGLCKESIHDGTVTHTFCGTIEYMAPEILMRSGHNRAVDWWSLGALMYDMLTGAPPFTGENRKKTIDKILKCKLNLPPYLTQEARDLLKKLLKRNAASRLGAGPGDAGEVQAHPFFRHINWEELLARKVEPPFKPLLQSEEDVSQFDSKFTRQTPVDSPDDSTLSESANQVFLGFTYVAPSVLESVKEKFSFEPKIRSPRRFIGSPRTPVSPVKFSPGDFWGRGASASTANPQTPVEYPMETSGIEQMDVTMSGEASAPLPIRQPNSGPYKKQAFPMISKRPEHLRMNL

[18] = Oral bioavailability in BALB/c mouse at 25 mg/kg; type: ADME, organism-based; conditions: in vivo
Plasma = test: Drug level in BALB/c mouse plasma at 25 mg/kg, po; type: ADME, organism-based; design: dose 25 mg/kg, route oral; conditions: in vivo; summary of the method: as §1
[19] = Selectivity for PKBbeta over PKA
[20] = biological target: Receptor-type tyrosine-protein kinase FLT3 (Homo sapiens) (UniProt P36888); test: Inhibition of FLT3 at 1 uM
Summary of the method: (§2)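 Screen against a panel of 21 kinases, percent inhibition at 1 µM compound.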

[21] = biological target: Proto-oncogene tyrosine-protein kinase Src (Homo sapiens) (UniProt P12931); test: Inhibition of SRC at 1 uM; summary of the method: as §2
[22] = biological target: T2, Serine/threonine-protein kinase Chk1 (Homo sapiens) (UniProt O14757); test: Inhibition of CHK1 at 1 uM; summary of the method: as §2
T2 sequence (whole entry): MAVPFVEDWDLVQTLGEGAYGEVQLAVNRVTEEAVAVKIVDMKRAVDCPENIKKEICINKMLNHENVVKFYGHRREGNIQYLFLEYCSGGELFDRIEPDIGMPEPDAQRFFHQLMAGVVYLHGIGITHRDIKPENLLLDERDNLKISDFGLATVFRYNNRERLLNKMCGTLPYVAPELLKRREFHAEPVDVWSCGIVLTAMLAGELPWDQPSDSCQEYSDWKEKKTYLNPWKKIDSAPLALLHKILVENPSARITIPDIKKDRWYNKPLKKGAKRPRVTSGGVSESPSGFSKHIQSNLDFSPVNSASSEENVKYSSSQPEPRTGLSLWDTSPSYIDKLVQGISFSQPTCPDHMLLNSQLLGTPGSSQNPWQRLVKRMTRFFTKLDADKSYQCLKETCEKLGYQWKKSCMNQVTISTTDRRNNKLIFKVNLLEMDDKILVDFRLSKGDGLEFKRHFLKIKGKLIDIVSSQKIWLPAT

[23] = biological target: Serine/threonine-protein kinase Chk2 (Homo sapiens) (UniProt O96017); test: Inhibition of CHK2 at 1 uM; summary of the method: as §2
[24] = Inhibition of PKC at 1 uM; summary of the method: as §2
[25] = biological target: Rho-associated protein kinase 2 (Homo sapiens) (UniProt O75116); test: Inhibition of ROCK2 at 1 uM; summary of the method: as §2
[26] = biological target: Ribosomal protein S6 kinase alpha-2 (Homo sapiens) (UniProt Q15349); test: Inhibition of RSK2 at 1 uM; summary of the method: as §2
[27] = biological target: T1, Ribosomal protein S6 kinase beta-1; test: Inhibition of p70S6K at 1 uM; summary of the method: as §2
Target sequence in this assay (P23443 whole entry, looked up): as the sequence (P23443 whole entry) above

Chain of RAC-beta serine/threonine-protein kinase (P31751 whole entry): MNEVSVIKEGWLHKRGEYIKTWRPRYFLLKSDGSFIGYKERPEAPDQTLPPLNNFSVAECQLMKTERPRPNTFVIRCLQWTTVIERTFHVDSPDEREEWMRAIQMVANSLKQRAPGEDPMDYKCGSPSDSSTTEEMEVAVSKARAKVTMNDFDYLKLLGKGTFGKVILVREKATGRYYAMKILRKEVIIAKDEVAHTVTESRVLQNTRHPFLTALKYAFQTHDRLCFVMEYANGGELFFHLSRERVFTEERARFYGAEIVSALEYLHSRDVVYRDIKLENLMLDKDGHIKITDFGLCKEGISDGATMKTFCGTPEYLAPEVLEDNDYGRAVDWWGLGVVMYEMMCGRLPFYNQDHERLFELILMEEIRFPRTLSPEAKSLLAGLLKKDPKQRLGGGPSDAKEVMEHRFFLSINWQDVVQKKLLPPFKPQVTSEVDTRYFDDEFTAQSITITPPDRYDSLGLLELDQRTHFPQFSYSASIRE
Chain of Serine/threonine-protein kinase Chk2 (Homo sapiens) (O96017 whole entry): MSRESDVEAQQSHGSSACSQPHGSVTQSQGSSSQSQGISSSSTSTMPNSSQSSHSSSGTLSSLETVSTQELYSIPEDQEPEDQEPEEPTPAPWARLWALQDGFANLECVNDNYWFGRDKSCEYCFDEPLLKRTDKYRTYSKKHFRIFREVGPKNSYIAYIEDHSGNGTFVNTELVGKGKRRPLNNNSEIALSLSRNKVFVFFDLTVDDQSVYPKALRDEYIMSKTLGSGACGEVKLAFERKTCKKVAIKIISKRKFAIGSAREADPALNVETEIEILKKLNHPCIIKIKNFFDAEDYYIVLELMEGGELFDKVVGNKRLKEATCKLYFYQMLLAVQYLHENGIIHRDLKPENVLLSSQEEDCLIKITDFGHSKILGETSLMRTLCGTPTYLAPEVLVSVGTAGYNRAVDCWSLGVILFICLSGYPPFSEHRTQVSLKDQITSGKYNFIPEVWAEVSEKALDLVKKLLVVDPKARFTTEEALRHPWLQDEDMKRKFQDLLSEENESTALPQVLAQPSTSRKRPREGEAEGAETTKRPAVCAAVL
Chain of Receptor-type tyrosine-protein kinase FLT3 (Homo sapiens) (P36888 whole entry): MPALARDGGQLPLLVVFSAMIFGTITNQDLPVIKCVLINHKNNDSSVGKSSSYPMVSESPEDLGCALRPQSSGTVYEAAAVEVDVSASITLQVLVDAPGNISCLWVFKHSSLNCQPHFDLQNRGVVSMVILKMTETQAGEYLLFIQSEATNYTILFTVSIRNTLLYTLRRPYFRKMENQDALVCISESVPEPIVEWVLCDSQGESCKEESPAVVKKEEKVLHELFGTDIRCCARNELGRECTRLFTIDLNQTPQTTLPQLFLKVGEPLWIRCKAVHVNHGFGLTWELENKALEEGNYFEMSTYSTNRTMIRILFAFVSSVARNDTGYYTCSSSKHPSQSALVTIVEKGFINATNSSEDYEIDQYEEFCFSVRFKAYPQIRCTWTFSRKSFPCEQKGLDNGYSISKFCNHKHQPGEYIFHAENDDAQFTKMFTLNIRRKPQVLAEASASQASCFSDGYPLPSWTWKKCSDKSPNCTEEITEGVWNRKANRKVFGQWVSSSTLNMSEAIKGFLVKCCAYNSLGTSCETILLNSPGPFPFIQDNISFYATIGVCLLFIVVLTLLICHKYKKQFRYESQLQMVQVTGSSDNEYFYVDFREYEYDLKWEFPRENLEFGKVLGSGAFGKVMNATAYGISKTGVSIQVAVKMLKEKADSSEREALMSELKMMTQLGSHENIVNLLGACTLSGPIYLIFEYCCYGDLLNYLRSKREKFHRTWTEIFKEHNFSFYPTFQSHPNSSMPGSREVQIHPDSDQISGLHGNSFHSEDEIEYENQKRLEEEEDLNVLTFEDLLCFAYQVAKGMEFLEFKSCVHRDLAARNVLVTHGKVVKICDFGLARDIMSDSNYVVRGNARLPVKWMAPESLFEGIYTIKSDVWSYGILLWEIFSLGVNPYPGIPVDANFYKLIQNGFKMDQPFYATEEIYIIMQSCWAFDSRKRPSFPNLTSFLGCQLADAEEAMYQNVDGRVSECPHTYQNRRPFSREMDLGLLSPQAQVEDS
Chain of Ribosomal protein S6 kinase alpha-2 (Homo sapiens) (Q15349 whole entry): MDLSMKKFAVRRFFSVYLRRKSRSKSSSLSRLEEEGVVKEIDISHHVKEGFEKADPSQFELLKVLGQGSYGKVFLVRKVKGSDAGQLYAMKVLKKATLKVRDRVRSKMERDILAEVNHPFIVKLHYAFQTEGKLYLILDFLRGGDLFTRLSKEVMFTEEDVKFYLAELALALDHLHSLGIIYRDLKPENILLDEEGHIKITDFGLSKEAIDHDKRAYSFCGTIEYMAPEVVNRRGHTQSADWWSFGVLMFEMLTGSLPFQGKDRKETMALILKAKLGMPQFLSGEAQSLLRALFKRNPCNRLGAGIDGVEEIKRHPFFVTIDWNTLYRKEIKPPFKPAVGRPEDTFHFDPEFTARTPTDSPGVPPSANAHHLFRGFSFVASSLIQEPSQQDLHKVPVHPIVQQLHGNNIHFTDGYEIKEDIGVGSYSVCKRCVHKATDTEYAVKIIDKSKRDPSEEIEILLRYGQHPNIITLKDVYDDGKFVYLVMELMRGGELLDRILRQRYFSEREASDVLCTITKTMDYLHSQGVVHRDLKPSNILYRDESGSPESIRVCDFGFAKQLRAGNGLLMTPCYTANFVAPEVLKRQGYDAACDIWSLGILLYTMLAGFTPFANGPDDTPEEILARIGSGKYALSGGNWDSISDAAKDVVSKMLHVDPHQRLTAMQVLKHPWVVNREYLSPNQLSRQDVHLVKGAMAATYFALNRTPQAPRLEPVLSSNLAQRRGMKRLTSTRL
Chain of Rho-associated protein kinase 2 (Homo sapiens) (O75116 whole entry, looked up): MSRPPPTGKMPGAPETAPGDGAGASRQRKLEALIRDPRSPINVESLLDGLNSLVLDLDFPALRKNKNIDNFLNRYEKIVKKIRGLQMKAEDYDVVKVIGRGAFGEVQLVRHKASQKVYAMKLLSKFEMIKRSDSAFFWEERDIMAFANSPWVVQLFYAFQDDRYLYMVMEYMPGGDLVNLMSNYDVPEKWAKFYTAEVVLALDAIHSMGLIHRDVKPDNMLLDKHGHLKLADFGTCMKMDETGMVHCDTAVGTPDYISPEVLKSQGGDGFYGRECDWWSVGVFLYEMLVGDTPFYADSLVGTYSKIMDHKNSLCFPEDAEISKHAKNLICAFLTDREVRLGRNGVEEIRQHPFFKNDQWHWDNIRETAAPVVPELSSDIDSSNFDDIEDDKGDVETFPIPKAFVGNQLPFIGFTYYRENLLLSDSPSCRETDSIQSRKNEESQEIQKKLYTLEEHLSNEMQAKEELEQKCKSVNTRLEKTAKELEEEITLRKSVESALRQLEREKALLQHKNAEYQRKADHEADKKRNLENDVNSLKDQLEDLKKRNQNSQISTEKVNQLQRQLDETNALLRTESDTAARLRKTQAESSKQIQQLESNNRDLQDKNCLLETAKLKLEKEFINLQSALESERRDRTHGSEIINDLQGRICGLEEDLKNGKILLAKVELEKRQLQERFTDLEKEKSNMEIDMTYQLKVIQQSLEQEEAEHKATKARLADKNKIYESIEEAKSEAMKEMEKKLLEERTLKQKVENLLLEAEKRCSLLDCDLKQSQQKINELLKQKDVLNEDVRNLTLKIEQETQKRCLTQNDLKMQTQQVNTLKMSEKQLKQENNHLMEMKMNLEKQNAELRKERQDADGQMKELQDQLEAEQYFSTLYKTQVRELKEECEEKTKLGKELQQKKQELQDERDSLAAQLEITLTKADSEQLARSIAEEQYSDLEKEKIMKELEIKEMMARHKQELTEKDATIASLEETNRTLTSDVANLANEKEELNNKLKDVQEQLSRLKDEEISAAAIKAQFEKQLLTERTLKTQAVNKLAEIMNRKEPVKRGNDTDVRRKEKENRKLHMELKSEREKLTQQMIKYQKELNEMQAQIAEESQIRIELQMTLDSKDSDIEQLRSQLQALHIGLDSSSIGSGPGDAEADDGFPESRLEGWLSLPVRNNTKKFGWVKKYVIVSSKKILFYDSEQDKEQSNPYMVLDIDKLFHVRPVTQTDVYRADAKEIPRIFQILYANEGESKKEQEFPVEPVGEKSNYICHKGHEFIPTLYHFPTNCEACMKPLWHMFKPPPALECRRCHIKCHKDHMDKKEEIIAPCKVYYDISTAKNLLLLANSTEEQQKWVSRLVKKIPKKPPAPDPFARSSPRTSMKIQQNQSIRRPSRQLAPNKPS

## NCC1(c2ccc(Cl)cc2)CCN(c2ncnc3[nH]cnc23)CC1
[1]
  IC50: 16 nM
[2]
  IC50: 3 nM
[3]
  IC50: 5700 nM

## NCC1CCN(c2ncnc3[nH]ncc23)CC1
[1]
  IC50: 920 nM
[2]
  IC50: 2400 nM
[3]
  IC50: > 50000 nM

## NC(c1ccccc1)C1CCN(c2ncnc3[nH]ccc23)CC1 (stereo not given)
[1]
  IC50: 246 nM
[2]
  IC50: 726 nM
[3]
  IC50: 38000 nM

## NC(=O)C1CCN(c2ncnc3[nH]cnc23)CC1
[1]
  IC50: 41000 nM

## NC(c1ccc(Cl)cc1)C1CCN(c2ncnc3[nH]cnc23)CC1 (stereo not given)
[1]
  IC50: 71 nM
[2]
  IC50: 27 nM
[3]
  IC50: 23000 nM

## NC1CCN(c2ncnc3[nH]ccc23)CC1
[1]
  IC50: 180 nM
[2]
  IC50: 1550 nM
[3]
  IC50: 48000 nM

## c1nc(N2CCCCC2)c2nc[nH]c2n1
[1]
  IC50: 59000 nM

## NCC1(c2ccc(Cl)cc2)CCN(c2ccnc3[nH]ccc23)CC1
[1]
  IC50: 25 nM
[2]
  IC50: 3 nM
[3]
  IC50: 16000 nM

## NCC1CCN(c2ncnc3[nH]ccc23)CC1
[1]
  IC50: 770 nM
[2]
  IC50: 460 nM
[3]
  IC50: 32000 nM

## NC1CCN(c2ccnc3[nH]ccc23)CC1
[1]
  IC50: 880 nM
[2]
  IC50: 1930 nM
[3]
  IC50: 31000 nM

## NCC1(Cc2ccc(Cl)cc2)CCN(c2ncnc3[nH]cnc23)CC1
[1]
  IC50: 3 nM
[2]
  IC50: 7 nM
[3]
  IC50: 20000 nM

## NC1(c2ccc(Cl)cc2)CCN(c2ncnc3[nH]ccc23)CC1
[1]
  IC50: 7 nM
[2]
  IC50: 15 nM
[3]
  IC50: 8000 nM
[4]
  IC50: 4700 nM

## O=S(=O)(NCCNC/C=C/c1ccc(Br)cc1)c1cccc2cnccc12
[2]
  IC50: 5300 nM
[3]
  IC50: 18000 nM

## NC(c1ccc(Cl)cc1)C1CCN(c2ncnc3[nH]ccc23)CC1 (stereo not given)
[1]
  IC50: 25 nM
[2]
  IC50: 54 nM
[3]
  IC50: 7400 nM
[4]
  IC50: 6000 nM

## NC1(c2ccc(Cl)cc2)CCN(c2ncnc3[nH]cnc23)CC1
[1]
  IC50: 7 nM
[2]
  IC50: 23 nM
[3]
  IC50: > 50000 nM

## NC1(Cc2ccc(Cl)cc2)CCN(c2ncnc3[nH]ccc23)CC1
[3]
  IC50: 12000 nM
[4]
  IC50: 5000 nM
[5]
  remaining at 0.5 h, 10 µM: 79%
[6]
  remaining at 0.5 h, 10 µM: 87%
Mus musculus [7]
  t1/2: 57 min
[8]
  half-life: 34.2 min
[9]
  Tmax: 4.98 min
[10]
  Tmax: 30 min
[11]
  Cmax: 6360 nM
[12]
  Cmax: 432 nM
[13]
  AUC: 4.62 µM·h
[14]
  AUC: 0.392 µM·h
Mus musculus [15]
  Vdss: 0.25 L
Mus musculus [16]
  clearance: 0.325 L/h
[17]
  IC50: 120 nM
[18]
  bioavailability: 8.5%
Plasma
  concentration: 432 nM

## NC1CCN(c2ncnc3[nH]ncc23)CC1
[1]
  IC50: 830 nM
[2]
  IC50: 7300 nM
[3]
  IC50: 38000 nM

## NC1(Cc2ccc(Cl)cc2)CCN(c2ncnc3[nH]cnc23)CC1
[1]
  IC50: 25 nM
[2]
  IC50: 286 nM
[3]
  IC50: > 50000 nM
[19]
  Selectivity ratio: 11

## NCC1(c2ccc(Cl)cc2)CCN(c2ncnc3[nH]ccc23)CC1
[1]
  IC50: 8 nM
[2]
  IC50: 5 nM
[3]
  IC50: 1000 nM
[4]
  IC50: 520 nM
[20]
  inhibition: > 60%
[21]
  inhibition: > 60%
[22]
  inhibition: > 60%
[23]
  inhibition: > 60%
[24]
  inhibition: > 60%
[25]
  inhibition: > 60%
[26]
  inhibition: > 60%
[27]
  inhibition: > 60%

## NCC1(Cc2ccc(Cl)cc2)CCN(c2ncnc3[nH]ccc23)CC1
[1]
  IC50: 5 nM
[2]
  IC50: 9 nM
[3]
  IC50: 15000 nM
[4]
  IC50: 4300 nM

## NCC1CCN(c2ncnc3[nH]cnc23)CC1
[1]
  IC50: 290 nM
[2]
  IC50: 890 nM
[3]
  IC50: > 50000 nM

## NC(c1ccc(Cl)cc1)C1CCN(c2ccnc3[nH]ccc23)CC1 (stereo not given)
[1]
  IC50: 12 nM
[2]
  IC50: 3 nM
[3]
  IC50: 5300 nM
[4]
  IC50: 3500 nM

## Cc1nc2ncnc(N3CCC(N)CC3)c2[nH]1
[1]
  IC50: 110000 nM
